Laboratory results published in ChEMBL document CHEMBL4270642, “Boronic ester-linked macrocyclic lipopeptides as serine protease inhibitors targeting Escherichia coli type I signal peptidase” (Eur J Med Chem, 2018).
In brackets after ≈: the same amount, converted by molar mass.

Key:
[1] = system: Escherichia coli; experiment: Antibacterial activity against Escherichia coli ATCC 25922 after 16 to 20 hrs by broth microdilution method; assay type: functional
Procedure, shortened: (§1)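 Broth microdilution in cation-adjusted Mueller-Hinton II per EUCAST/CLSI; two-fold compound series 64 down to 0.25 µg/mL final. Inoculum from fresh colonies (non-selective agar, 18-24 h, 35 ± 2 °C), adjusted to 0.5 McFarland, diluted to about 5 × 10^5 CFU/mL final. Static incubation 16-20 h at 35 ± 2 °C; MIC read visually as complete growth inhibition against medium-only wells.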

[2] = system: Pseudomonas aeruginosa; experiment: Antibacterial activity against Pseudomonas aeruginosa PAO1 after 16 to 20 hrs by broth microdilution method; assay type: functional; procedure, shortened: as §1
[3] = system: Pseudomonas aeruginosa; experiment: Antibacterial activity against efflux defective Pseudomonas aeruginosa PAO750 after 16 to 20 hrs by broth microdilution method; assay type: functional; procedure, shortened: as §1
[4] = biological target: Signal peptidase I (Escherichia coli K-12) (UniProt P00803); experiment: Inhibition of Escherichia coli type 1 signal peptidase lepB assessed as residual activity at 0.0006 uM preincubated for 10 mins followed by Dabcyl-VGGTATAYGAFSRPGLE-(EDANS)-OH substrate addition measured after 2 hrs by FRET based assay (reference value: 100%)
Procedure, shortened: (§2)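 EcLepB (about 50 nM estimated) preincubated 10 min with compound. Reaction started with Dabcyl/EDANS FRET peptide at 8 µM final (Km 20 µM). Fluorescence followed continuously at 535 nm, 22 °C, for 2 h. Cleavage rates plotted against inhibitor concentration; IC50 from non-linear regression of sigmoidal dose-response curves.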

[5] = biological target: Signal peptidase I (Escherichia coli K-12) (UniProt P00803); experiment: Inhibition of Escherichia coli type 1 signal peptidase lepB assessed as residual activity at 0.1563 uM preincubated for 10 mins followed by Dabcyl-VGGTATAYGAFSRPGLE-(EDANS)-OH substrate addition measured after 2 hrs by FRET based assay (reference value: 100%); procedure, shortened: as §2
[6] = biological target: Signal peptidase I (Escherichia coli K-12, UniProt P00803); experiment: Inhibition of Escherichia coli type 1 signal peptidase lepB preincubated for 10 mins followed by Dabcyl-VGGTATAYGAFSRPGLE-(EDANS)-OH substrate addition measured after 2 hrs by FRET based assay; procedure, shortened: as §2
[7] = Hemolytic activity in human RBC at 100 uM after 45 mins by spectrophotometric method relative to control; assay type: ADME, cell-based, Erythrocyte; conditions: red blood cells (erythrocytes), read-out: Activity
Procedure, shortened: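 Heparinized human blood; red cells washed three times in Tyrode buffer pH 7.4. Compound at 100 µM final with 1% DMSO and 50% RBC, shaken (250 rpm) 45 min at 37 °C. Cells pelleted (1000 × g, 10 min); supernatant haemoglobin at 540 nm. Percent lysis relative to buffer-only and 2% Triton X-100 controls.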

[8] = system: Escherichia coli; experiment: Antibacterial activity against tolC deficient Escherichia coli CH3130 after 16 to 20 hrs by broth microdilution method; assay type: functional; procedure, shortened: as §1
[9] = biological target: Signal peptidase I (Escherichia coli K-12) (UniProt P00803); experiment: Inhibition of Escherichia coli type 1 signal peptidase lepB assessed as residual activity at 10 uM preincubated for 10 mins followed by Dabcyl-VGGTATAYGAFSRPGLE-(EDANS)-OH substrate addition measured after 2 hrs by FRET based assay (reference value: 100%); procedure, shortened: as §2
[10] = system: Klebsiella pneumoniae; experiment: Antibacterial activity against Klebsiella pneumoniae ATCC 13883 after 16 to 20 hrs by broth microdilution method; assay type: functional; procedure, shortened: as §1
[11] = biological target: Signal peptidase I (Escherichia coli K-12) (UniProt P00803); experiment: Inhibition of Escherichia coli type 1 signal peptidase lepB assessed as residual activity at 0.0012 uM preincubated for 10 mins followed by Dabcyl-VGGTATAYGAFSRPGLE-(EDANS)-OH substrate addition measured after 2 hrs by FRET based assay (reference value: 100%); procedure, shortened: as §2
[12] = biological target: Signal peptidase I (Escherichia coli K-12) (UniProt P00803); experiment: Inhibition of Escherichia coli type 1 signal peptidase lepB assessed as residual activity at 2.5 uM preincubated for 10 mins followed by Dabcyl-VGGTATAYGAFSRPGLE-(EDANS)-OH substrate addition measured after 2 hrs by FRET based assay (reference value: 100%); procedure, shortened: as §2
[13] = biological target: Signal peptidase I (Escherichia coli K-12) (UniProt P00803); experiment: Inhibition of Escherichia coli type 1 signal peptidase lepB assessed as residual activity at 0.0781 uM preincubated for 10 mins followed by Dabcyl-VGGTATAYGAFSRPGLE-(EDANS)-OH substrate addition measured after 2 hrs by FRET based assay (reference value: 100%); procedure, shortened: as §2
[14] = biological target: Signal peptidase I (Escherichia coli K-12) (UniProt P00803); experiment: Inhibition of Escherichia coli type 1 signal peptidase lepB assessed as residual activity at 0.0195 uM preincubated for 10 mins followed by Dabcyl-VGGTATAYGAFSRPGLE-(EDANS)-OH substrate addition measured after 2 hrs by FRET based assay (reference value: 100%); procedure, shortened: as §2
[15] = biological target: Signal peptidase I (Escherichia coli K-12) (UniProt P00803); experiment: Inhibition of Escherichia coli type 1 signal peptidase lepB assessed as residual activity at 0.0024 uM preincubated for 10 mins followed by Dabcyl-VGGTATAYGAFSRPGLE-(EDANS)-OH substrate addition measured after 2 hrs by FRET based assay (reference value: 100%); procedure, shortened: as §2
[16] = biological target: Signal peptidase I (Escherichia coli K-12) (UniProt P00803); experiment: Inhibition of Escherichia coli type 1 signal peptidase lepB assessed as residual activity at 0.625 uM preincubated for 10 mins followed by Dabcyl-VGGTATAYGAFSRPGLE-(EDANS)-OH substrate addition measured after 2 hrs by FRET based assay (reference value: 100%); procedure, shortened: as §2
[17] = system: Escherichia coli; experiment: Antibacterial activity against Escherichia coli D22 CGSG 5163 harboring Ips mutant after 16 to 20 hrs by broth microdilution method; assay type: functional
Procedure, shortened: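 Broth microdilution in cation-adjusted Mueller-Hinton II broth, following EUCAST and CLSI guidelines. Two-fold series at final concentrations 64 down to 0.25 µg/mL, with medium-only and growth controls. Inoculum from fresh colonies (18-24 h, 35 °C ± 2 °C) adjusted to 0.5 McFarland, final ≈5 × 10^5 CFU/mL. Plates incubated unshaken 16-20 h at 35 °C ± 2 °C. MIC read visually as complete inhibition of growth.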

[18] = biological target: Signal peptidase I (Escherichia coli K-12) (UniProt P00803); experiment: Inhibition of Escherichia coli type 1 signal peptidase lepB assessed as residual activity at 1.25 uM preincubated for 10 mins followed by Dabcyl-VGGTATAYGAFSRPGLE-(EDANS)-OH substrate addition measured after 2 hrs by FRET based assay (reference value: 100%); procedure, shortened: as §2
[19] = biological target: Signal peptidase I (Escherichia coli K-12) (UniProt P00803); experiment: Inhibition of Escherichia coli type 1 signal peptidase lepB assessed as residual activity at 0.0391 uM preincubated for 10 mins followed by Dabcyl-VGGTATAYGAFSRPGLE-(EDANS)-OH substrate addition measured after 2 hrs by FRET based assay (reference value: 100%); procedure, shortened: as §2
[20] = system: HepG2; experiment: Cytotoxicity against human HepG2 cells after 72 hrs by FMSA; assay type: cell-based; conditions: HepG2, 72 h
Procedure, shortened: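 HepG2 (ATCC) grown in EMEM with 10% FBS, pen/strep, 2 mM L-glutamine, used up to 20 passages. Seeded at 1000 cells/well, cultured overnight, then dosed acoustically from DMSO stocks. Eight two-fold dilutions in duplicate from top 64 or 32 µM; 72 h at 37 °C, 5% CO2. Fluorescein diacetate hydrolysis read at ex 485/em 530 nm; IC50 by non-linear regression.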

[21] = system: Staphylococcus aureus; experiment: Antibacterial activity against Staphylococcus aureus ATCC 29213 after 16 to 20 hrs by broth microdilution method; assay type: functional; procedure, shortened: as §1
[22] = system: Acinetobacter baumannii; experiment: Antibacterial activity against Acinetobacter baumannii ATCC 19606 after 16 to 20 hrs by broth microdilution method; assay type: functional; conditions: ATCC 19606 = CIP 70.34 = JCM 6841; procedure, shortened: as §1
[23] = biological target: Signal peptidase I (Escherichia coli K-12) (UniProt P00803); experiment: Inhibition of Escherichia coli type 1 signal peptidase lepB assessed as residual activity at 0.0049 uM preincubated for 10 mins followed by Dabcyl-VGGTATAYGAFSRPGLE-(EDANS)-OH substrate addition measured after 2 hrs by FRET based assay (reference value: 100%); procedure, shortened: as §2
[24] = biological target: Signal peptidase I (Escherichia coli K-12) (UniProt P00803); experiment: Inhibition of Escherichia coli type 1 signal peptidase lepB assessed as residual activity at 5 uM preincubated for 10 mins followed by Dabcyl-VGGTATAYGAFSRPGLE-(EDANS)-OH substrate addition measured after 2 hrs by FRET based assay (reference value: 100%); procedure, shortened: as §2
[25] = biological target: Signal peptidase I (Escherichia coli K-12) (UniProt P00803); experiment: Inhibition of Escherichia coli type 1 signal peptidase lepB assessed as residual activity at 0.3125 uM preincubated for 10 mins followed by Dabcyl-VGGTATAYGAFSRPGLE-(EDANS)-OH substrate addition measured after 2 hrs by FRET based assay (reference value: 100%); procedure, shortened: as §2
[26] = biological target: Signal peptidase I (Escherichia coli K-12) (UniProt P00803); experiment: Inhibition of Escherichia coli type 1 signal peptidase lepB assessed as residual activity at 0.0098 uM preincubated for 10 mins followed by Dabcyl-VGGTATAYGAFSRPGLE-(EDANS)-OH substrate addition measured after 2 hrs by FRET based assay (reference value: 100%); procedure, shortened: as §2

Chain of Signal peptidase I (Escherichia coli K-12) (P00803 whole entry): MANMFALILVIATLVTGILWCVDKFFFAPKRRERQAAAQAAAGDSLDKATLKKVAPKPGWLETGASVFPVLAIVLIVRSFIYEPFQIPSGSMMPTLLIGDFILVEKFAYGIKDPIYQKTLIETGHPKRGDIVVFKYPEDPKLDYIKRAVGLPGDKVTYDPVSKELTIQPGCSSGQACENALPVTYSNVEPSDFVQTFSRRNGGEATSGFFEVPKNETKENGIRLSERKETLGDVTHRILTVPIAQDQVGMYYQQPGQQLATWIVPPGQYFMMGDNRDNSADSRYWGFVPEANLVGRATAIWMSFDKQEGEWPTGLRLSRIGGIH
Chain of Signal peptidase I (P00803 whole entry): as above

Work on `CCCCCCc1ccc(-c2ccc(C(=O)N[C@@H](CCCN)C(=O)N[C@H](C(=O)N[C@@H](C)C(=O)N[C@H]3Cc4cn(nn4)CCN4C[C@@H]5OB(O[C@@H]5C4)[C@H](C)NC3=O)[C@@H](C)O)cc2)cc1` yielded an MIC [1] of 64 mg/L (≈ 73.5 µM), an MIC [2] of over 64 mg/L and an MIC [3] of over 64 mg/L. The Activity [4] was 97.3%, the Activity [5] was 47.2% and the IC50 [6] was 0.104 µM. The hemolysis at 0.75 h, 100 µM [7] was 10.1%, the MIC [8] was 16 mg/L (≈ 18.4 µM) and the Activity [9] was 17.8%. The MIC [10] was 64 mg/L (≈ 73.5 µM), the Activity [11] was 80.6% and the Activity [12] was 29.8%. For the same molecule, the Activity [13] was 61.4%, the Activity [14] was 71.3% and the Activity [15] was 79.9%. It also gave an Activity [16] of 36.3%, an MIC [17] of 32 mg/L (≈ 36.7 µM) and an Activity [18] of 32.9%. For the same molecule, the Activity [19] was 63.8%, the IC50 [20] was 9.5 µM and the MIC [21] was 32 mg/L (≈ 36.7 µM). It also gave an MIC [22] of 32 mg/L (≈ 36.7 µM), an Activity [23] of 77% and an Activity [24] of 26.7%. For the same molecule, the Activity [25] was 38.8% and the Activity [26] was 77.9%.
